Data reported in ChEMBL document CHEMBL4842318, “A γ-lactam siderophore antibiotic effective against multidrug-resistant Pseudomonas aeruginosa, Klebsiella pneumoniae, and Acinetobacter spp” (Eur J Med Chem, 2021).
In brackets after ≈: the same amount, converted by molar mass.

Key:
Acinetobacter baumannii [1] = assay: Antibacterial activity against 98 member subset of carbapenem resistant Acinetobacter baumannii assessed as assessed as inhibition of bacterial growth by microdilution method; format: functional
Procedure, shortened: (§1)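 Broth microdilution in Chelex-treated, iron-depleted cation-adjusted Mueller-Hinton broth, following the protocol used for siderophore-containing antibiotics; inoculum lowered to 6 × 10^4 cfu/mL; MIC read as growth inhibition, in μg/mL.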

Acinetobacter baumannii [2] = assay: Antibacterial activity against panel of 198 clinical isolates Acinetobacter baumannii assessed as inhibition of bacterial growth by microdilution method; format: functional
[3] = Inhibition of Acinetobacter sp. strain ATCC 27244 PBP3 expressed in Escherichia coli BL21 (DE3) assessed as reduction in fluorescence intensity using Bocillin-protein as fluorescent substrate by SDS PAGE analysis
Pseudomonas aeruginosa [4] = assay: Antibacterial activity against wild type Pseudomonas aeruginosa isolate PR-604 assessed as inhibition of bacterial growth by microdilution method; format: functional
Procedure, shortened: (§2)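 Broth microdilution MIC in iron-depleted (Chelex resin-treated) cation-adjusted Mueller-Hinton broth, following the protocol used for siderophore-containing antibiotics. Inoculum was lowered to 6 × 10^4 cfu/mL.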

Pseudomonas aeruginosa [5] = assay: Antibacterial activity against wild type Pseudomonas aeruginosa isolate PR-699 assessed as inhibition of bacterial growth by microdilution method; format: functional; procedure, shortened: as §2
Pseudomonas aeruginosa [6] = assay: Antibacterial activity against Pseudomonas aeruginosa isolate PR-627 leucine at 533 residue assessed as inhibition of bacterial growth by microdilution method; format: functional; procedure, shortened: as §1
Pseudomonas aeruginosa [7] = assay: Antibacterial activity against wild type Pseudomonas aeruginosa isolate PR-567 assessed as inhibition of bacterial growth by microdilution method; format: functional; procedure, shortened: as §2
Pseudomonas aeruginosa [8] = assay: Antibacterial activity against wild type Pseudomonas aeruginosa isolate PR-548 assessed as inhibition of bacterial growth by microdilution method; format: functional; procedure, shortened: as §2
Pseudomonas aeruginosa [9] = assay: Antibacterial activity against wild type Pseudomonas aeruginosa isolate PR-676 assessed as inhibition of bacterial growth by microdilution method; format: functional; procedure, shortened: as §2
Pseudomonas aeruginosa [10] = assay: Antibacterial activity against wild type Pseudomonas aeruginosa isolate PR-606 assessed as inhibition of bacterial growth by microdilution method; format: functional; procedure, shortened: as §2
Pseudomonas aeruginosa [11] = assay: Antibacterial activity against wild type Pseudomonas aeruginosa isolate PR-636 leucine at 533 residue assessed as inhibition of bacterial growth by microdilution method; format: functional; procedure, shortened: as §2
Pseudomonas aeruginosa [12] = assay: Antibacterial activity against wild type Pseudomonas aeruginosa isolate PR-651 leucine at 533 residue assessed as inhibition of bacterial growth by microdilution method; format: functional; procedure, shortened: as §2
Pseudomonas aeruginosa [13] = assay: Antibacterial activity against wild type Pseudomonas aeruginosa isolate PR-635 assessed as inhibition of bacterial growth by microdilution method; format: functional; procedure, shortened: as §2
Pseudomonas aeruginosa [14] = assay: Antibacterial activity against Pseudomonas aeruginosa AR-BANK#0229; format: functional; procedure, shortened: as §1
Pseudomonas aeruginosa [15] = assay: Antibacterial activity against Pseudomonas aeruginosa isolate PR-564 leucine at 533 residue assessed as inhibition of bacterial growth by microdilution method; format: functional; procedure, shortened: as §1
Pseudomonas aeruginosa [16] = assay: Antibacterial activity against wild type Pseudomonas aeruginosa isolate PR-638 assessed as inhibition of bacterial growth by microdilution method; format: functional; procedure, shortened: as §2
Pseudomonas aeruginosa [17] = assay: Antibacterial activity against wild type Pseudomonas aeruginosa isolate PR-680 leucine at 533 residue assessed as inhibition of bacterial growth by microdilution method; format: functional; procedure, shortened: as §2
Pseudomonas aeruginosa [18] = assay: Antibacterial activity against wild type Pseudomonas aeruginosa isolate PR-503 assessed as inhibition of bacterial growth by microdilution method; format: functional; procedure, shortened: as §2
Pseudomonas aeruginosa [19] = assay: Antibacterial activity against wild type Pseudomonas aeruginosa isolate PR-677 assessed as inhibition of bacterial growth by microdilution method; format: functional; procedure, shortened: as §2
Pseudomonas aeruginosa [20] = assay: Antibacterial activity against wild type Pseudomonas aeruginosa isolate PR-688 leucine at 533 residue assessed as inhibition of bacterial growth by microdilution method; format: functional; procedure, shortened: as §2
Pseudomonas aeruginosa [21] = assay: Antibacterial activity against wild type Pseudomonas aeruginosa isolate PR-545 assessed as inhibition of bacterial growth by microdilution method; format: functional; procedure, shortened: as §2
Pseudomonas aeruginosa [22] = assay: Antibacterial activity against wild type Pseudomonas aeruginosa isolate PR-668 leucine at 533 residue assessed as inhibition of bacterial growth by microdilution method; format: functional; procedure, shortened: as §2
Pseudomonas aeruginosa [23] = assay: Antibacterial activity against wild type Pseudomonas aeruginosa isolate PR-673 leucine at 533 residue assessed as inhibition of bacterial growth by microdilution method; format: functional; procedure, shortened: as §2
Pseudomonas aeruginosa [24] = assay: Antibacterial activity against wild type Pseudomonas aeruginosa isolate PR-672 assessed as inhibition of bacterial growth by microdilution method; format: functional; procedure, shortened: as §2
[25] = Antibacterial activity against carbapenem susceptible Acinetobacter nosocomialis isolate PR-362 assessed as bacterial growth inhibition by microdilution method; format: functional; procedure, shortened: as §2
Acinetobacter baumannii [26] = assay: Antibacterial activity against carbapenem resistant Acinetobacter baumannii isolate PR-482 assessed as bacterial growth inhibition by microdilution method; format: functional; procedure, shortened: as §1
Acinetobacter baumannii [27] = assay: Antibacterial activity against carbapenem resistant Acinetobacter baumannii isolate PR-423 assessed as bacterial growth inhibition by microdilution method; format: functional; procedure, shortened: as §1
Acinetobacter baumannii [28] = assay: Antibacterial activity against carbapenem susceptible Acinetobacter baumannii isolate PR-464 assessed as bacterial growth inhibition by microdilution method; format: functional; procedure, shortened: as §2
[29] = Antibacterial activity against carbapenem susceptible Acinetobacter nosocomialis isolate PR-491 assessed as bacterial growth inhibition by microdilution method; format: functional; procedure, shortened: as §2
Acinetobacter baumannii [30] = assay: Antibacterial activity against carbapenem resistant Acinetobacter baumannii isolate PR-319 assessed as bacterial growth inhibition by microdilution method; format: functional; procedure, shortened: as §1
Acinetobacter baumannii [31] = assay: Antibacterial activity against carbapenem resistant Acinetobacter baumannii isolate PR-401 assessed as bacterial growth inhibition by microdilution method; format: functional; procedure, shortened: as §1
Acinetobacter baumannii [32] = assay: Antibacterial activity against carbapenem resistant Acinetobacter baumannii isolate PR-459 assessed as bacterial growth inhibition by microdilution method; format: functional; procedure, shortened: as §1
[33] = Antibacterial activity against carbapenem susceptible Acinetobacter nosocomialis isolate PR-412 assessed as bacterial growth inhibition by microdilution method; format: functional; procedure, shortened: as §2
Acinetobacter baumannii [34] = assay: Antibacterial activity against carbapenem resistant Acinetobacter baumannii isolate PR-314 assessed as bacterial growth inhibition by microdilution method; format: functional; procedure, shortened: as §1
[35] = Antibacterial activity against carbapenem susceptible Acinetobacter nosocomialis isolate PR-365 assessed as bacterial growth inhibition by microdilution method; format: functional; procedure, shortened: as §2
Acinetobacter baumannii [36] = assay: Antibacterial activity against carbapenem susceptible Acinetobacter baumannii isolate PR-340 assessed as bacterial growth inhibition by microdilution method; format: functional; procedure, shortened: as §2
Acinetobacter baumannii [37] = assay: Antibacterial activity against carbapenem resistant Acinetobacter baumannii isolate PR-342 assessed as bacterial growth inhibition by microdilution method; format: functional; procedure, shortened: as §1
Acinetobacter baumannii [38] = assay: Antibacterial activity against carbapenem susceptible Acinetobacter baumannii isolate PR-452 assessed as bacterial growth inhibition by microdilution method; format: functional; procedure, shortened: as §2
Acinetobacter baumannii [39] = assay: Antibacterial activity against carbapenem susceptible Acinetobacter baumannii isolate PR-434 assessed as bacterial growth inhibition by microdilution method; format: functional; procedure, shortened: as §2
Acinetobacter baumannii [40] = assay: Antibacterial activity against carbapenem resistant Acinetobacter baumannii isolate PR-380 assessed as bacterial growth inhibition by microdilution method; format: functional; procedure, shortened: as §1
Acinetobacter baumannii [41] = assay: Antibacterial activity against carbapenem resistant Acinetobacter baumannii isolate PR-351 assessed as bacterial growth inhibition by microdilution method; format: functional; procedure, shortened: as §1
Acinetobacter baumannii [42] = assay: Antibacterial activity against carbapenem resistant Acinetobacter baumannii isolate PR-325 assessed as bacterial growth inhibition by microdilution method; format: functional; procedure, shortened: as §1
Acinetobacter baumannii [43] = assay: Antibacterial activity against carbapenem resistant Acinetobacter baumannii isolate PR-387 assessed as bacterial growth inhibition by microdilution method; format: functional; procedure, shortened: as §1
Acinetobacter baumannii [44] = assay: Antibacterial activity against carbapenem resistant Acinetobacter baumannii isolate PR-399 assessed as bacterial growth inhibition by microdilution method; format: functional; procedure, shortened: as §1
Acinetobacter baumannii [45] = assay: Antibacterial activity against carbapenem resistant Acinetobacter baumannii isolate PR-345 assessed as bacterial growth inhibition by microdilution method; format: functional; procedure, shortened: as §1
Acinetobacter baumannii [46] = assay: Antibacterial activity against carbapenem resistant Acinetobacter baumannii isolate PR-326 assessed as bacterial growth inhibition by microdilution method; format: functional; procedure, shortened: as §1
Acinetobacter baumannii [47] = assay: Antibacterial activity against carbapenem resistant Acinetobacter baumannii isolate PR-384 assessed as bacterial growth inhibition by microdilution method; format: functional; procedure, shortened: as §1

CC(C)(O/N=C(\C(=O)N[C@@H]1C(=O)N2C(C(=O)[O-])=C(C[n+]3ccccc3)CS[C@H]12)c1csc(N)n1)C(=O)O [CEFTAZIDIME]
MIC50 (Acinetobacter baumannii [1]): > 64 µg/mL
MIC90 (Acinetobacter baumannii [1]): > 64 µg/mL
MIC50 (Acinetobacter baumannii [2]): 64 µg/mL (≈ 117 µM)
MIC90 (Acinetobacter baumannii [2]): > 64 µg/mL

C[C@@H](O)[C@H]1C(=O)N2C(C(=O)O)=C(S[C@@H]3CN[C@H](CNS(N)(=O)=O)C3)[C@H](C)[C@H]12 [DORIPENEM]
IC50 [3]: 2300 nM

C[C@H]1[C@H](NC(=O)/C(=N\OC(C)(C)C(=O)O)c2csc(N)n2)C(=O)N1S(=O)(=O)O [AZTREONAM]
MIC50 (Acinetobacter baumannii [1]): > 32 µg/mL
MIC90 (Acinetobacter baumannii [1]): > 32 µg/mL

C[C@@H](O)[C@H]1C(=O)N2C(C(=O)O)=C(S[C@@H]3CN[C@H](C(=O)N(C)C)C3)[C@H](C)[C@H]12 [MEROPENEM]
MIC90 (Acinetobacter baumannii [1]): > 64 µg/mL
MIC50 (Acinetobacter baumannii [2]): 8 µg/mL (≈ 20.9 µM)
MIC90 (Acinetobacter baumannii [2]): > 64 µg/mL

CC(C)(O/N=C(\C(=O)N[C@H]1CN2CC(C(=O)NCCN3C(=O)c4cc(O)c(O)cc4C3=O)=C(C(=O)O)N2C1=O)c1csc(N)n1)C(=O)O (stereo in doubt)
MIC (Pseudomonas aeruginosa [4]): ≤ 0.25 µg/mL
MIC (Pseudomonas aeruginosa [5]): > 16 µg/mL
MIC (Pseudomonas aeruginosa [6]): > 16 µg/mL
MIC (Pseudomonas aeruginosa [7]): ≤ 0.25 µg/mL
MIC (Pseudomonas aeruginosa [8]): ≤ 0.25 µg/mL
MIC (Pseudomonas aeruginosa [9]): 16 µg/mL (≈ 23.3 µM)
MIC (Pseudomonas aeruginosa [10]): 16 µg/mL (≈ 23.3 µM)
MIC (Pseudomonas aeruginosa [11]): > 16 µg/mL
MIC (Pseudomonas aeruginosa [12]): > 16 µg/mL
MIC (Pseudomonas aeruginosa [13]): 16 µg/mL (≈ 23.3 µM)
MIC (Pseudomonas aeruginosa [14]): 0.25 µg/mL (≈ 0.364 µM)
MIC (Pseudomonas aeruginosa [15]): > 16 µg/mL
MIC (Pseudomonas aeruginosa [16]): > 16 µg/mL
MIC (Pseudomonas aeruginosa [17]): > 16 µg/mL
MIC (Pseudomonas aeruginosa [18]): 16 µg/mL (≈ 23.3 µM)
MIC (Pseudomonas aeruginosa [19]): 16 µg/mL (≈ 23.3 µM)
MIC (Pseudomonas aeruginosa [20]): > 16 µg/mL
MIC (Pseudomonas aeruginosa [21]): ≤ 0.25 µg/mL
MIC (Pseudomonas aeruginosa [22]): > 16 µg/mL
MIC (Pseudomonas aeruginosa [23]): > 16 µg/mL
MIC (Pseudomonas aeruginosa [24]): ≤ 0.25 µg/mL

CC1(C)[C@H](C(=O)O)N2C(=O)C[C@H]2S1(=O)=O [SULBACTAM]
MIC [25]: 1 µg/mL
MIC (Acinetobacter baumannii [26]): 32 µg/mL
MIC (Acinetobacter baumannii [27]): 16 µg/mL
MIC (Acinetobacter baumannii [28]): 1 µg/mL
MIC [29]: 2 µg/mL
MIC (Acinetobacter baumannii [30]): > 32 µg/mL
MIC (Acinetobacter baumannii [31]): 16 µg/mL
MIC (Acinetobacter baumannii [32]): 32 µg/mL
MIC [33]: 2 µg/mL
MIC (Acinetobacter baumannii [34]): 16 µg/mL
MIC [35]: 1 µg/mL
MIC (Acinetobacter baumannii [36]): 4 µg/mL
MIC (Acinetobacter baumannii [37]): > 32 µg/mL
MIC (Acinetobacter baumannii [38]): 1 µg/mL
MIC (Acinetobacter baumannii [39]): 8 µg/mL
MIC (Acinetobacter baumannii [40]): 16 µg/mL
MIC (Acinetobacter baumannii [41]): 16 µg/mL
MIC (Acinetobacter baumannii [42]): 32 µg/mL
MIC (Acinetobacter baumannii [43]): 16 µg/mL
MIC (Acinetobacter baumannii [44]): 16 µg/mL
MIC (Acinetobacter baumannii [45]): 16 µg/mL
MIC (Acinetobacter baumannii [46]): 2 µg/mL
MIC (Acinetobacter baumannii [47]): 16 µg/mL
